Data reported in ChEMBL document CHEMBL3244005, “Troponoids. 3. Synthesis and antiallergy activity of N-troponyloxamic acid esters” (J Med Chem, 1979).

Tests used:
Rattus norvegicus [1] = experiment: Antiallergic activity in Sprague-Dawley CD rat assessed as inhibition of passive anaphylaxis-induced hind paw edema at 30 mg/kg, ip relative to control; type: functional; conditions: Rattus norvegicus, Sprague-Dawley CD, ip, route intraperitoneal
Procedure, shortened: (§1)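 Passive anaphylaxis (reaginic antibody) induced in rat hind paw: serum with reaginic antibody injected into left hind paw; antigen given intravenously 24 h later. Paw volume measured by mercury displacement; activity read as inhibition of paw edema versus controls. Test compounds given ip or po. Inhibition of 35% or more considered significant by Student's t test (p < 0.05).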

Rattus norvegicus [2] = experiment: Antiallergic activity in Sprague-Dawley CD rat assessed as inhibition of passive anaphylaxis-induced hind paw edema at 10 mg/kg, ip relative to control; type: functional; conditions: Rattus norvegicus, Sprague-Dawley CD, ip, route intraperitoneal; procedure, shortened: as §1
Rattus norvegicus [3] = experiment: Antiallergic activity in Sprague-Dawley CD rat assessed as inhibition of passive anaphylaxis-induced hind paw edema at 100 mg/kg, po relative to control; type: functional; conditions: Rattus norvegicus, Sprague-Dawley CD, po; procedure, shortened: as §1
Rattus norvegicus [4] = experiment: Antiallergic activity in Sprague-Dawley CD rat assessed as inhibition of passive anaphylaxis-induced hind paw edema at 30 mg/kg, po relative to control; type: functional; conditions: for inhibition in vivo at 30 mg/kg: Rattus norvegicus, Sprague-Dawley CD, po; procedure, shortened: as §1
Rattus norvegicus [5] = experiment: Antiallergic activity in Sprague-Dawley CD rat passive anaphylaxis model assessed as hind paw edema volume at 10 mg/kg, ip relative to control; type: functional; conditions: route intraperitoneal; procedure, shortened: as §1
Rattus norvegicus [6] = experiment: Antiallergic activity in Sprague-Dawley CD rat passive anaphylaxis model assessed as hind paw edema volume at 3 mg/kg, ip relative to control; type: functional; conditions: route intraperitoneal; procedure, shortened: as §1
Rattus norvegicus [7] = experiment: Antiallergic activity in Sprague-Dawley CD rat passive anaphylaxis model assessed as hind paw edema volume at 1 mg/kg, ip relative to control; type: functional; conditions: route intraperitoneal; procedure, shortened: as §1
Rattus norvegicus [8] = experiment: Antiallergic activity in Sprague-Dawley CD rat passive anaphylaxis model assessed as hind paw edema volume at 30 mg/kg, po relative to control; type: functional; procedure, shortened: as §1
Rattus norvegicus [9] = experiment: Antiallergic activity in Sprague-Dawley CD rat passive anaphylaxis model assessed as hind paw edema volume at 10 mg/kg, po relative to control; type: functional; procedure, shortened: as §1
Rattus norvegicus [10] = experiment: Antiallergic activity in Sprague-Dawley CD rat passive anaphylaxis model assessed as hind paw edema volume at 3 mg/kg, po relative to control; type: functional; procedure, shortened: as §1
Rattus norvegicus [11] = experiment: Antiallergic activity in Sprague-Dawley CD rat assessed as inhibition of passive anaphylaxis-induced hind paw edema at 3 mg/kg, ip relative to control; type: functional; design: Activity: scale not given: the % may be the effect or the level left; conditions: route intraperitoneal; procedure, shortened: as §1
Rattus norvegicus [12] = experiment: Antiallergic activity in Sprague-Dawley CD rat assessed as inhibition of passive anaphylaxis-induced hind paw edema at 1 mg/kg, ip relative to control; type: functional; conditions: route intraperitoneal; procedure, shortened: as §1
Rattus norvegicus [13] = experiment: Antiallergic activity in Sprague-Dawley CD rat assessed as inhibition of passive anaphylaxis-induced hind paw edema at 10 mg/kg, po relative to control; type: functional; procedure, shortened: as §1
Rattus norvegicus [14] = experiment: Antiallergic activity in Sprague-Dawley CD rat assessed as inhibition of passive anaphylaxis-induced hind paw edema at 3 mg/kg, po relative to control; type: functional; conditions: Rattus norvegicus, Sprague-Dawley CD, po; procedure, shortened: as §1
Rattus norvegicus [15] = experiment: Drug metabolism in po dosed Sprague-Dawley CD rat passive anaphylaxis model assessed as 2-aminotropone level; type: ADME, organism-based; conditions: in vivo
[16] = Inhibition of beef heart PDE assessed as cyclic AMP level; design: species or system Bos taurus
Procedure, shortened: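 PDE from beef heart or guinea pig lung assayed by earlier-described methods; protein measured by Lowry method. IC50 taken from a plot of percent inhibition vs log inhibitor concentration, as the concentration giving 50% reduction in reaction velocity relative to uninhibited controls.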

Molecule `CCOC(=O)C(=O)Nc1ccccc(OC)c1=O` has an inhibition in vivo at 30 mg/kg (Rattus norvegicus [1]) of 52%, an inhibition in vivo at 10 mg/kg (Rattus norvegicus [2]) of 24% and an inhibition in vivo at 100 mg/kg (Rattus norvegicus [3]) of 56%. For the same molecule, the inhibition in vivo at 30 mg/kg (Rattus norvegicus [4]) was 59%.
With `CCOC(=O)C(=O)Nc1ccccc(Br)c1=O` the inhibition in vivo at 30 mg/kg (Rattus norvegicus [1]) was 52% and the inhibition in vivo at 100 mg/kg (Rattus norvegicus [3]) was 0%.
For `CCOC(=O)COC(=O)C(=O)Nc1cccccc1=O`, the inhibition in vivo at 10 mg/kg (Rattus norvegicus [2]) was 69%, the inhibition in vivo at 100 mg/kg (Rattus norvegicus [3]) was 64% and the inhibition in vivo at 30 mg/kg (Rattus norvegicus [4]) was 31%.
With `CCOC(=O)C(=O)Nc1ccccc(Oc2ccccc2)c1=O` the inhibition in vivo at 30 mg/kg (Rattus norvegicus [1]) was 16% and the inhibition in vivo at 100 mg/kg (Rattus norvegicus [3]) was 9%.
`COc1cccc2c(=O)c(CO)coc12` gave an inhibition in vivo at 30 mg/kg (Rattus norvegicus [1]) of 98%, an inhibition in vivo at 10 mg/kg (Rattus norvegicus [2]) of 70% and an inhibition in vivo at 100 mg/kg (Rattus norvegicus [3]) of 83%. The inhibition in vivo at 30 mg/kg (Rattus norvegicus [4]) was 53%, the Activity (Rattus norvegicus [5]) was 0.32 mL and the Activity (Rattus norvegicus [6]) was 0.68 mL. The Activity (Rattus norvegicus [7]) was 1 mL, the Activity (Rattus norvegicus [8]) was 0.63 mL and the Activity (Rattus norvegicus [9]) was 0.74 mL. It also gave an Activity (Rattus norvegicus [10]) of 1.13 mL, an inhibition in vivo at 3 mg/kg (Rattus norvegicus [11]; Rattus norvegicus, Sprague-Dawley CD, ip) of 39% and an inhibition in vivo at 1 mg/kg (Rattus norvegicus [12]) of 14%. The inhibition in vivo at 10 mg/kg (Rattus norvegicus [13]; Rattus norvegicus, Sprague-Dawley CD, po) was 44% and the inhibition in vivo at 3 mg/kg (Rattus norvegicus [14]) was 15%.
Molecule `CCOC(=O)C(=O)Nc1ccc(NC(=O)C(=O)OCC)c(=O)cc1` has an inhibition in vivo at 30 mg/kg (Rattus norvegicus [1]) of 84%, an inhibition in vivo at 10 mg/kg (Rattus norvegicus [2]) of 93% and an inhibition in vivo at 100 mg/kg (Rattus norvegicus [3]) of 76%. The inhibition in vivo at 30 mg/kg (Rattus norvegicus [4]) was 61%.
`CC(C)(C)OC(=O)C(=O)Nc1cccccc1=O` showed an inhibition in vivo at 30 mg/kg (Rattus norvegicus [1]) of 79%, an inhibition in vivo at 100 mg/kg (Rattus norvegicus [3]) of 82% and an inhibition in vivo at 30 mg/kg (Rattus norvegicus [4]) of 47%.
Molecule `CCCCCOC(=O)C(=O)Nc1cccccc1=O` has an inhibition in vivo at 30 mg/kg (Rattus norvegicus [1]) of 57%, an inhibition in vivo at 10 mg/kg (Rattus norvegicus [2]) of 61% and an inhibition in vivo at 30 mg/kg (Rattus norvegicus [4]) of 12%.
`CC(C)OC(=O)C(=O)Nc1cccccc1=O` gave an inhibition in vivo at 30 mg/kg (Rattus norvegicus [1]) of 96%, an inhibition in vivo at 10 mg/kg (Rattus norvegicus [2]) of 76% and an inhibition in vivo at 100 mg/kg (Rattus norvegicus [3]) of 72%. For the same molecule, the inhibition in vivo at 30 mg/kg (Rattus norvegicus [4]) was 63%.
`CCOC(=O)C(=O)Nc1ccc(Cl)ccc1=O` gave an inhibition in vivo at 30 mg/kg (Rattus norvegicus [1]) of 27% and an inhibition in vivo at 100 mg/kg (Rattus norvegicus [3]) of 25%.
`CCOC(=O)C(=O)Nc1cc(OC)cccc1=O` gave an inhibition in vivo at 30 mg/kg (Rattus norvegicus [1]) of 8%, an inhibition in vivo at 100 mg/kg (Rattus norvegicus [3]) of 53% and an inhibition in vivo at 30 mg/kg (Rattus norvegicus [4]) of 31%.
In the case of `CCOC(=O)C(=O)Nc1cccc(OC)cc1=O`, the inhibition in vivo at 30 mg/kg (Rattus norvegicus [1]) is reported as 67%, the inhibition in vivo at 10 mg/kg (Rattus norvegicus [2]) is reported as 73% and the inhibition in vivo at 100 mg/kg (Rattus norvegicus [3]) is reported as 48%. The inhibition in vivo at 30 mg/kg (Rattus norvegicus [4]) was 45%.
With `O=C(O)C(=O)Nc1cccccc1=O` the inhibition in vivo at 30 mg/kg (Rattus norvegicus [1]) was 77%, the inhibition in vivo at 10 mg/kg (Rattus norvegicus [2]) was 89% and the inhibition in vivo at 100 mg/kg (Rattus norvegicus [3]) was 62%. The “inhibition (INH)” value (Rattus norvegicus [4]) was 38%, the Activity (Rattus norvegicus [5]) was 0.12 mL and the Activity (Rattus norvegicus [6]) was 0.75 mL. For the same molecule, the Activity (Rattus norvegicus [8]) was 0.88 mL, the Activity (Rattus norvegicus [9]) was 1.11 mL and the Activity (Rattus norvegicus [11]) was 35%. For the same molecule, the “inhibition (INH)” value (Rattus norvegicus [13]) was 38%, the Drug metabolism (Rattus norvegicus [15]) was “metabolite_detected” and the IC50 [16] was 4.33 mM.
Work on `CCOC(=O)C(=O)Nc1ccc(O)c(=O)cc1` yielded an inhibition in vivo at 30 mg/kg (Rattus norvegicus [1]) of 10%.
`CCOC(=O)C(=O)Nc1ccccc(N(C)C(=O)C(=O)OCC)c1=O` showed an inhibition in vivo at 30 mg/kg (Rattus norvegicus [1]) of 51%, an inhibition in vivo at 10 mg/kg (Rattus norvegicus [2]) of 26% and an inhibition in vivo at 100 mg/kg (Rattus norvegicus [3]) of 0%. For the same molecule, the inhibition in vivo at 30 mg/kg (Rattus norvegicus [4]) was 6%.
Work on `CCOC(=O)C(=O)Nc1ccccc(NC)c1=O` yielded an inhibition in vivo at 30 mg/kg (Rattus norvegicus [1]) of 83%, an inhibition in vivo at 10 mg/kg (Rattus norvegicus [2]) of 73% and an inhibition in vivo at 30 mg/kg (Rattus norvegicus [4]) of 0%.
For `CCOC(=O)C(=O)Nc1c(Oc2ccccc2)ccccc1=O`, the inhibition in vivo at 30 mg/kg (Rattus norvegicus [1]) was 0% and the inhibition in vivo at 100 mg/kg (Rattus norvegicus [3]) was 20%.
